From ChEMBL document CHEMBL4431310, “Characterization and in vitro activity of a branched peptide boronic acid that interacts with HIV-1 RRE RNA” (Bioorg Med Chem, 2016)
Calls of active or inactive are those of the source. The calls are words filed in the database; no cut-off is given here. *1 amine or outer side, *2 acyl side, *3 side chain or, on linkers, in order; H or OH if unused. Where a SMILES comes first, the peptide text is derived from it. Side-chain parts run from the residue outwards. [ ]: non-standard residue; d: D form. The star is where a group is joined. X4 = NCCCC[C@H](NC(=O)[C@@H](N)CCCCNC(=O)c1ccc(B(O)O)cc1)C(=O)N[C@@H](Cc1ccc(B(O)O)cc1)C(=O)*; X1 = N[C@@H](Cc1ccc(B(O)O)cc1)C(=O)N[C@@H](Cc1ccc(O)cc1)C(=O)N[C@@H](Cc1ccc(B(O)O)cc1)C(=O)*; X2 = NCCCC[C@H](NC(=O)[C@@H](N)CCCCN)C(=O)N[C@@H](CCCCNC(=O)c1ccc(B(O)O)cc1)C(=O)*; X3 = NCCCC[C@H](N)C(=O)N[C@@H](CCCCNC(=O)c1ccc(B(O)O)cc1)C(=O)*; Phe(4-B(OH)2) = N[C@@H](Cc1ccc(B(O)O)cc1)C(=O)O; Benzoyl(4-B(OH)2) = O=C(c1ccc(B(O)O)cc1)*; εLys = N[C@@H](CCCCN[*:1])C(=O)[*:2]

Assays:
[1] = biological target: Rev responsive element (RRE) RNA; assay: Binding affinity to HIV-1 RRE 2B RNA measured after 4 hrs by dot blot assay; type: nucleic-acid assay, Human immunodeficiency virus 1
Outline: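 RNA at 0.4 nM titrated with peptide 0.001–100 µM for 4 h at rt, filtered through nitrocellulose, washed twice, imaged by phosphorimaging. Kd from four-parameter logistic fit of densitometry; triplicate, SD reported.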

[2] = system: Human immunodeficiency virus 1; assay: Antiviral activity against HIV-1 NL4-3 infected monkey 5BD.1 cells assessed as reduction in p24 production at 10 uM measured over 24 hrs by p24 ELISA; type: functional
[3] = system: Human immunodeficiency virus 1; assay: Antiviral activity against HIV-1 NL4-3 infected in human U87 cells expressing CD4.CXCR4 assessed as inhibition of p24 production at 10 uM measured after 4 days by p24 ELISA; type: functional, organism-based
HeLa = assay: Cytotoxicity in human HeLa cells assessed as cell viability at 100 nM to 10 uM measured over 24 hrs by MTT assay; type: cell-based; details: 0.1 µM
[4] = system: Human immunodeficiency virus 1; assay: Antiviral activity against HIV-1 NL4-3 infected in human U87 cells expressing CD4.CXCR4 assessed as inhibition of p24 production measured after 4 days by p24 ELISA; type: functional, organism-based
[5] = system: Human immunodeficiency virus 1; assay: Antiviral activity against HIV-1 NL4-3 infected in human U87 cells expressing CD4.CXCR4 assessed as inhibition of p24 production at 100 uM measured after 4 days by p24 ELISA; type: functional, organism-based
[6] = biological target: Rev responsive element (RRE) RNA; assay: Binding affinity to HIV-1 RRE 2B RNA measured after 4 hrs by EMSA; type: nucleic-acid assay, Human immunodeficiency virus 1
[7] = Toxicity against human U87 cells expressing CD4.CXCR4 assessed as cell viability at 10 uM measured after 24 hrs by MTT assay; type: cell-based, U-87MG ATCC; details: read-out: Activity
[8] = biological target: Rev responsive element (RRE) RNA; assay: Binding affinity to HIV-1 RRE 2B RNA in presence of 1000-fold excess tRNA; type: nucleic-acid assay, Human immunodeficiency virus 1
[9] = system: Rev responsive element (RRE) RNA; assay: Selectivity ratio of Kd for HIV-1 RRE 2B RNA to Kd for HIV-1 RRE 2B RNA in presence of 1000-fold excess tRNA; type: nucleic-acid assay; details: Human immunodeficiency virus 1
[10] = Binding affinity to HIV-1 TAR RNA; set-up: species or system Human immunodeficiency virus 1
[11] = system: Rev responsive element (RRE) RNA; assay: Binding affinity to HIV-1 RRE 2B RNA assessed as protection against RNase V1-mediated RRE 2B cleavage at G17 and C18 preincubated for 4 hrs followed by addition of RNase V1 measured after 10 mins by nuclease protection assay; type: nucleic-acid assay; details: Human immunodeficiency virus 1
Outline: (§1)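 5'-32P-labeled RRE IIB (10 nM) mixed with unlabeled RRE IIB (200 nM), heated to 95 °C for 3 min and snap-cooled. Incubated with peptide (up to 20 µM) on ice for 4 h in 10 mM Tris pH 7, 100 mM KCl, 10 mM MgCl2. Digested on ice with RNase V1 (0.002 U, 10 min), RNase T1 (1 U, 1 h) or RNase A (20 ng, 1 h). Stopped with inactivation/precipitation buffer, run on 12% urea PAGE, read by autoradiography against an alkaline hydrolysis ladder.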

[12] = system: Rev responsive element (RRE) RNA; assay: Binding affinity to HIV-1 RRE 2B RNA assessed as protection against RNase A-mediated RRE 2B cleavage at C21 and U24 preincubated for 4 hrs followed by addition of RNase A measured up to 20 uM after 1 hr by nuclease protection assay; type: nucleic-acid assay; details: Human immunodeficiency virus 1; outline: as §1
[13] = system: Rev responsive element (RRE) RNA; assay: Binding affinity to HIV-1 RRE 2B RNA assessed as protection against RNase T1-mediated RRE 2B cleavage preincubated for 4 hrs followed by addition of RNase T1 measured up to 20 uM after 1 hr by nuclease protection assay; type: nucleic-acid assay; details: Human immunodeficiency virus 1; outline: as §1
[14] = system: Rev responsive element (RRE) RNA; assay: Binding affinity to HIV-1 RRE 2B RNA assessed as protection against RNase A-mediated RRE 2B cleavage at U9 and G34 preincubated for 4 hrs followed by addition of RNase A at 20 uM measured after 1 hr by nuclease protection assay; type: nucleic-acid assay; details: Human immunodeficiency virus 1; outline: as §1
[15] = system: Rev responsive element (RRE) RNA; assay: Binding affinity to HIV-1 RRE 2B RNA assessed as protection against RNase T1-mediated RRE 2B cleavage at G10 and G11 preincubated for 4 hrs followed by addition of RNase T1 at 20 uM measured after 1 hr by nuclease protection assay; type: nucleic-acid assay; details: Human immunodeficiency virus 1; outline: as §1
[16] = system: Rev responsive element (RRE) RNA; assay: Binding affinity to HIV-1 RRE 2B RNA assessed as protection against RNase A-mediated RRE 2B cleavage at C33 of loop B preincubated for 4 hrs followed by addition of RNase A at 20 uM measured after 1 hr by nuclease protection assay; type: nucleic-acid assay; details: Human immunodeficiency virus 1; outline: as §1

Compound | Kd [1] [µM] | inhibition [2] | inhibition [3] | also measured
C[C@@H](O)[C@H](NC(=O)[C@@H]1CCCN1C(=O)[C@H](CCCCNC(=O)[C@H](CCCCN)NC(=O)[C@H](Cc1ccc(O)cc1)NC(=O)[C@@H](N)Cc1c[nH]c2ccccc12)NC(=O)[C@H](CCCCN)NC(=O)[C@H](Cc1ccc(O)cc1)NC(=O)[C@@H](N)Cc1c[nH]c2ccccc12)C(=O)N[C@@H](Cc1c[nH]c2ccccc12)C(=O)N[C@@H](Cc1ccc(O)cc1)C(=O)O (H-WYKK([Lys-Tyr-Trp])PTWY-OH) | 28.5 | Active | inactive | 
NCCCC[C@H](NC(=O)[C@H](CCCCN)NC(=O)[C@H](CCCCNC(=O)c1ccc(B(O)O)cc1)NC(=O)[C@H](CCCCNC(=O)[C@H](Cc1ccc(B(O)O)cc1)NC(=O)[C@H](CCCCN)NC(=O)[C@@H](N)CCCCNC(=O)c1ccc(B(O)O)cc1)NC(=O)[C@H](Cc1ccc(B(O)O)cc1)NC(=O)[C@H](CCCCN)NC(=O)[C@@H](N)CCCCNC(=O)c1ccc(B(O)O)cc1)C(=O)N[C@@H](Cc1ccc(O)cc1)C(=O)O (H-K(Benzoyl(4-B(OH)2))K[Phe(4-B(OH)2)]K(X4)K(Benzoyl(4-B(OH)2))KKY-OH) | 3.3 | Active | inactive | 
NCCCC[C@H](NC(=O)[C@H](CC(N)=O)NC(=O)[C@H](CCCCNC(=O)[C@H](Cc1ccc(B(O)O)cc1)NC(=O)[C@H](Cc1ccc(O)cc1)NC(=O)[C@@H](N)Cc1ccc(B(O)O)cc1)NC(=O)[C@H](Cc1ccc(B(O)O)cc1)NC(=O)[C@H](Cc1ccc(O)cc1)NC(=O)[C@@H](N)Cc1ccc(B(O)O)cc1)C(=O)N[C@@H](CO)C(=O)N[C@@H](Cc1ccc(O)cc1)C(=O)O (H-[Phe(4-B(OH)2)]Y[Phe(4-B(OH)2)]K(X1)NKSY-OH) | 8.7 |  | Active | inhibition at 10 µM ([2]; Human immunodeficiency virus 1, NL4-3, in Primates): 70%; Activity (HeLa): Non-Toxic; inhibition [4]: Dose-dependent effect; IC50 ([4]; Human immunodeficiency virus 1, NL4-3, U-87 MG, 96 h): 5 µM; inhibition [5]: Active; Kd [6]: 4.6 µM; viability at 24 h, 10 µM [7]: > 80%; Kd [8]: 26.4 µM; Selectivity ratio [9]: 3; Kd [10]: 5.2 µM; Activity [11]: Dose-dependent effect; Activity [12]: Active; Activity [13]: inactive; Activity [14]: inactive; Activity [15]: inactive; Activity [16]: inactive
N[C@@H](Cc1ccc(B(O)O)cc1)C(=O)N[C@@H](Cc1ccc(O)cc1)C(=O)N[C@@H](Cc1ccc(B(O)O)cc1)C(=O)NCCCC[C@H](NC(=O)[C@H](Cc1ccc(B(O)O)cc1)NC(=O)[C@H](Cc1ccc(O)cc1)NC(=O)[C@@H](N)Cc1ccc(B(O)O)cc1)C(=O)O | > 100 |  |  | 
NCCCC[C@H](NC(=O)[C@H](Cc1ccc(O)cc1)NC(=O)[C@@H](N)CCCCNC(=O)c1ccc(B(O)O)cc1)C(=O)NCCCC[C@H](NC(=O)[C@H](CCCCN)NC(=O)[C@H](Cc1ccc(O)cc1)NC(=O)[C@@H](N)CCCCNC(=O)c1ccc(B(O)O)cc1)C(=O)N[C@@H](Cc1cnc[nH]1)C(=O)N[C@@H](CCCCN)C(=O)N[C@@H](CCCCN)C(=O)N[C@@H](Cc1ccc(O)cc1)C(=O)O (H-K(Benzoyl(4-B(OH)2))YKK([Lys-Tyr-εLys-Benzoyl(4-B(OH)2)])HKKY-OH) | 86.5 | Active | inactive | 
NCCCC[C@H](NC(=O)[C@H](CCCCN)NC(=O)[C@H](CCCCNC(=O)[C@H](Cc1ccccc1)NC(=O)[C@H](CCCCNC(=O)c1ccc(B(O)O)cc1)NC(=O)[C@@H](N)CCCCN)NC(=O)[C@H](Cc1ccccc1)NC(=O)[C@H](CCCCNC(=O)c1ccc(B(O)O)cc1)NC(=O)[C@@H](N)CCCCN)C(=O)N[C@@H](Cc1c[nH]c2ccccc12)C(=O)N[C@@H](Cc1ccc(O)cc1)C(=O)O (H-KK(Benzoyl(4-B(OH)2))FK([Phe-X3])KKWY-OH) | 27.2 | Active | inactive | 
Cc1cn([C@H]2C[C@H](N=[N+]=[N-])[C@@H](CO)O2)c(=O)[nH]c1=O |  |  | Active | inhibition [5]: Active
CCc1c(C)nc2sc(C(N)=O)c(N)c2c1C |  | Active |  | 
C[C@@H](O)[C@H](NC(=O)[C@H](Cc1ccc(B(O)O)cc1)NC(=O)[C@H](CCCCNC(=O)[C@H](CCCCNC(=O)c1ccc(B(O)O)cc1)NC(=O)[C@H](CCCCN)NC(=O)[C@@H](N)CCCCN)NC(=O)[C@H](CCCCNC(=O)c1ccc(B(O)O)cc1)NC(=O)[C@H](CCCCN)NC(=O)[C@@H](N)CCCCN)C(=O)N[C@@H](CO)C(=O)N[C@@H](Cc1ccc(O)cc1)C(=O)O (H-KKK(Benzoyl(4-B(OH)2))K(X2)[Phe(4-B(OH)2)]TSY-OH) | 26.8 | Active | inactive | 
CC(C)C[C@H](NC(=O)[C@H](CCCCN)NC(=O)[C@H](CCCCNC(=O)[C@H](CCCCN)NC(=O)[C@H](CCCCNC(=O)c1ccc(B(O)O)cc1)NC(=O)[C@@H](N)CCCCN)NC(=O)[C@H](CCCCN)NC(=O)[C@H](CCCCNC(=O)c1ccc(B(O)O)cc1)NC(=O)[C@@H](N)CCCCN)C(=O)N[C@@H](CCCCN)C(=O)N[C@@H](Cc1ccc(O)cc1)C(=O)O (H-KK(Benzoyl(4-B(OH)2))KK([Lys-X3])KLKY-OH) | 58.4 | Active | inactive | 
Nc1ccn([C@@H]2CS[C@H](CO)O2)c(=O)n1 |  |  | Active | inhibition [5]: Active
NCCCC[C@H](NC(=O)[C@H](CCCCN)NC(=O)[C@@H](N)Cc1c[nH]c2ccccc12)C(=O)NCCCC[C@H](NC(=O)[C@H](CCCCN)NC(=O)[C@H](CCCCN)NC(=O)[C@@H](N)Cc1c[nH]c2ccccc12)C(=O)N[C@@H](CCCCNC(=O)c1ccc(B(O)O)cc1)C(=O)N[C@@H](Cc1ccc(O)cc1)C(=O)N[C@@H](Cc1c[nH]c2ccccc12)C(=O)N[C@@H](Cc1ccc(O)cc1)C(=O)O (H-WKKK([Lys-Lys-Trp])K(Benzoyl(4-B(OH)2))YWY-OH) | 1.4 | Active | inactive | 
NCCCC[C@H](NC(=O)[C@H](CC(N)=O)NC(=O)[C@H](Cc1ccc(B(O)O)cc1)NC(=O)[C@H](Cc1ccc(O)cc1)NC(=O)[C@H](Cc1ccc(B(O)O)cc1)NC(=O)[C@H](Cc1ccc(B(O)O)cc1)NC(=O)[C@H](Cc1ccc(O)cc1)NC(=O)[C@@H](N)Cc1ccc(B(O)O)cc1)C(=O)N[C@@H](CO)C(=O)N[C@@H](Cc1ccc(O)cc1)C(=O)O (H-[Phe(4-B(OH)2)]Y[Phe(4-B(OH)2)][Phe(4-B(OH)2)]Y[Phe(4-B(OH)2)]NKSY-OH) | 27.2 |  |  | 
NCCCC[C@H](NC(=O)[C@H](CC(N)=O)NC(=O)[C@H](CCCCN)NC(=O)[C@H](Cc1ccc(B(O)O)cc1)NC(=O)[C@H](Cc1ccc(O)cc1)NC(=O)[C@@H](N)Cc1ccc(B(O)O)cc1)C(=O)N[C@@H](CO)C(=O)N[C@@H](Cc1ccc(O)cc1)C(=O)O (H-[Phe(4-B(OH)2)]Y[Phe(4-B(OH)2)]KNKSY-OH) | 17.7 |  |  | 
